# Calls of active or inactive are those of the source. No cut-off for these calls is given here.
# Experiments:
# Mus musculus [1] = assay: Antiinflammatory activity in BALB/c mouse model assessed as inhibition of ovalbumin-induced eosinophil accumulation in bronchoalveolar lavage fluid at 1 mg/kg, ip administered 1 hr prior to and 7 hrs after ovalbumin challenge for 3 days measured 8 hrs after final dose by cell counting; assay type: functional; conditions: Lung, route intraperitoneal
# Method in brief: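 BALB/c mice were immunised with ovalbumin ip on days 0 and 7, then challenged with aerosolised ovalbumin for 30 min on days 15, 16 and 17. Bronchoalveolar lavage was done 8 h after the last challenge. Total cells were counted by haemocytometer, and eosinophils by differential count on DiffQuik-stained cytospins. Results are given as % inhibition, mean ± SEM.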
# Mus musculus [2] = assay: Antiinflammatory activity in BALB/c mouse contact hypersensitivity model assessed as inhibition of FITC-mediated ear swelling at 5 mg/kg, ip administered 1 hr prior to and 7 hrs after the FITC-challenge measured 24 hrs after final dose
structure (smiles),measurement,setting,value
C[C@@H]1C[C@H]2[C@@H]3CCC4=CC(=O)C=C[C@]4(C)[C@@]3(F)[C@@H](O)C[C@]2(C)[C@@]1(O)C(=O)CO [DEXAMETHASONE],inhibition in vivo at 1 mg/kg,Mus musculus [1],90%
same,inhibition,Mus musculus [2],Active
